Test results reported in ChEMBL document CHEMBL3808313, “Comparing the efficacy of photodynamic and sonodynamic therapy in non-melanoma and melanoma skin cancer” (Bioorg Med Chem, 2016).
Values belong to the compound of their own block, whether it stands above or below them. Activity calls are given as the source filed them. The calls are words filed in the database; no cut-off is given here.

Key:
A-431 [1] = test: Cytotoxicity against human A431 cells assessed as reduction in cell viability at 2 uM preincubated for 4 hrs followed by 5 J/cm'-2 red light irradiation measured after 24 hrs by MTT assay relative to control; format: functional; settings: A-431, light or radiation study
In short: (§1)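 A431 squamous carcinoma cells were seeded and incubated with ALA (1 or 2 μM) for 4 h. They were then exposed to either red light (630 nm ± 15 nm) or ultrasound. Viability was read by MTT assay 24 h after treatment.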

A-431 [2] = test: Cytotoxicity against human A431 cells assessed as reduction in cell viability at 1 uM preincubated for 4 hrs followed by 5 J/cm'-2 red light irradiation measured after 24 hrs by MTT assay; format: functional, cell-based; in short: as §1
A-431 [3] = test: Cytotoxicity against human A431 cells assessed as reduction in cell viability at 1 uM preincubated for 4 hrs followed by 90 J/cm'-2 ultrasound irradiation measured after 24 hrs by MTT assay; format: functional, cell-based; in short: as §1
A-431 [4] = test: Cytotoxicity against human A431 cells assessed as reduction in cell viability at 2 uM preincubated for 4 hrs followed by 90 J/cm'-2 ultrasound irradiation measured after 24 hrs by MTT assay relative to control; format: functional; settings: A-431, light or radiation study; in short: as §1
A-431 [5] = test: Antitumor activity against human A431 cells ectopically xenografted in topically dosed SCID mouse assessed as tumor growth pretreated for 4 hrs via Metvix cream followed by 220 J/cm'-2 ultrasound irradiation measured on day 7 post dosing relative to control; format: functional
Mus musculus [6] = test: Toxicity in topically dosed SCID mouse xenografted ectopically with human A431 cells assessed as reduction in body weight pretreated for 4 hrs via Metvix cream followed by 220 J/cm'-2 ultrasound irradiation measured on day 7 post dosing; format: organism-based, A-431; settings: in vivo, topical_or_ocular
Mus musculus [7] = test: Toxicity in topically dosed SCID mouse xenografted ectopically with human A431 cells assessed as reduction in body weight pretreated for 4 hrs via Metvix cream followed by 40 J/cm'-2 red light irradiation measured on day 7 post dosing; format: organism-based, A-431; settings: in vivo, topical_or_ocular
A-431 [8] = test: Antitumor activity against human A431 cells ectopically xenografted in topically dosed SCID mouse assessed as tumor growth pretreated for 4 hrs via Metvix cream followed by 40 J/cm'-2 red light irradiation measured on day 7 post dosing relative to control; format: functional
A-431 [9] = test: Antitumor activity against human A431 cells ectopically xenografted in topically dosed SCID mouse assessed as tumor growth treated for 4 hrs via Metvix cream measured on day 7 post dosing relative to control; format: functional
[10] = Induction of ROS generation in EtOH/H2O solution assessed as reduction in DPBF absorbance at 0.5 uM preincubated with compound followed by white light irradiation for 30 mins by UV-visible spectrometric analysis relative to control; format: physicochemical; design: scale not given: the % may be the effect or the level left; settings: 0.5 h
[11] = Induction of ROS generation in EtOH/H2O solution assessed as reduction in DPBF absorbance at 0.5 uM preincubated with compound followed by ultrasound irradiation for 30 mins by UV-visible spectrometric analysis relative to control; format: physicochemical; design: scale not given: the % may be the effect or the level left; settings: 0.5 h
HeLa [12] = test: Cytotoxicity against human HeLa cells assessed as reduction in cell viability at 0.5 uM preincubated for 3 hrs followed by 22.8 J/cm'-2 white light irradiation for 60 sec measured after 24 hrs by MTT assay relative to control; format: functional; settings: light or radiation study
[13] = Cytotoxicity against mouse B16-F10-luc2 cells assessed as reduction in cell viability at 0.5 uM preincubated for 3 hrs followed by 22.8 J/cm'-2 white light irradiation for 60 sec measured after 24 hrs by MTT assay relative to control; format: functional; settings: B16-F10-luc2, light or radiation study
RIF-1 [14] = test: Cytotoxicity against mouse RIF1 cells assessed as reduction in cell viability at 0.5 uM preincubated for 3 hrs followed by ultrsound irradiation through 3.4 to 6.8 mm guinea pig skin barrier by MTT assay; format: functional, cell-based
Mus musculus [15] = test: Toxicity in nude mouse xenografted ectopically with mouse B16-F10-Luc2 cells assessed as reduction in body weight at 100 uM pretreated with compound followed by ultrasound irradiation measured up to 6 days post dosing relative to control; format: organism-based; settings: in vivo
[16] = Antitumor activity against mouse B16-F10-luc2 cells ectopically xenografted in nude mouse assessed as tumor growth at 100 uM pretreated with compound followed by ultrasound irradiation measured on day 4 post dosing relative to control; format: functional
[17] = Antitumor activity against mouse B16-F10-luc2 cells ectopically xenografted in nude mouse assessed as tumor growth at 100 uM pretreated with compound followed by ultrasound irradiation measured up to 6 days post dosing relative to control; format: functional
[18] = Cytotoxicity against mouse RIF1 cells assessed as reduction in cell viability at 0.5 uM preincubated for 3 hrs followed by 11.4 J/cm'-2 white light irradiation for 30 sec measured after 24 hrs by MTT assay relative to control; format: functional; settings: RIF-1, light or radiation study
RIF-1 [19] = test: Cytotoxicity against mouse RIF1 cells assessed as reduction in cell viability at 0.5 uM preincubated for 3 hrs followed by white light irradiation through 3.4 to 6.8 mm guinea pig skin barrier by MTT assay; format: functional, cell-based
Mus musculus [20] = test: Toxicity in nude mouse xenografted ectopically with mouse B16-F10-Luc2 cells assessed as reduction in body weight at 100 uM pretreated with compound followed by white light irradiation measured up to 6 days post dosing relative to control; format: organism-based; settings: in vivo
[21] = Cytotoxicity against mouse B16-F10-luc2 cells assessed as reduction in cell viability at 0.5 uM preincubated for 3 hrs followed by 45 J/cm'-2 ultrasound irradiation for 30 sec measured after 24 hrs by MTT assay relative to control; format: functional; settings: B16-F10-luc2, light or radiation study
[22] = Cytotoxicity against mouse RIF1 cells assessed as reduction in cell viability at 0.5 uM preincubated for 3 hrs followed by 90 J/cm'-2 ultrasound irradiation for 60 sec measured after 24 hrs by MTT assay relative to control; format: functional; settings: RIF-1, light or radiation study
HeLa [23] = test: Cytotoxicity against human HeLa cells assessed as reduction in cell viability at 0.5 uM preincubated for 3 hrs followed by 11.4 J/cm'-2 white light irradiation for 30 sec measured after 24 hrs by MTT assay relative to control; format: functional; settings: light or radiation study
[24] = Antitumor activity against mouse B16-F10-luc2 cells ectopically xenografted in nude mouse assessed as tumor growth at 100 uM pretreated with compound followed by white light irradiation measured on day 4 post dosing relative to control; format: functional
HeLa [25] = test: Cytotoxicity against human HeLa cells assessed as reduction in cell viability at 0.5 uM preincubated for 3 hrs followed by 90 J/cm'-2 ultrasound irradiation for 60 sec measured after 24 hrs by MTT assay relative to control; format: functional; settings: light or radiation study
[26] = Cytotoxicity against mouse B16-F10-luc2 cells assessed as reduction in cell viability at 0.5 uM preincubated for 3 hrs followed by 11.4 J/cm'-2 white light irradiation for 30 sec measured after 24 hrs by MTT assay relative to control; format: functional; settings: B16-F10-luc2, light or radiation study
HeLa [27] = test: Cytotoxicity against human HeLa cells assessed as reduction in cell viability at 0.5 uM preincubated for 3 hrs followed by 45 J/cm'-2 ultrasound irradiation for 30 sec measured after 24 hrs by MTT assay relative to control; format: functional; settings: light or radiation study
[28] = Cytotoxicity against mouse RIF1 cells assessed as reduction in cell viability at 0.5 uM preincubated for 3 hrs followed by 45 J/cm'-2 ultrasound irradiation for 30 sec measured after 24 hrs by MTT assay relative to control; format: functional; settings: RIF-1, light or radiation study
[29] = Cytotoxicity against mouse B16-F10-luc2 cells assessed as reduction in cell viability at 0.5 uM preincubated for 3 hrs followed by 90 J/cm'-2 ultrasound irradiation for 60 sec measured after 24 hrs by MTT assay relative to control; format: functional; settings: B16-F10-luc2, light or radiation study
[30] = Cytotoxicity against mouse RIF1 cells assessed as reduction in cell viability at 0.5 uM preincubated for 3 hrs followed by 22.8 J/cm'-2 white light irradiation for 60 sec measured after 24 hrs by MTT assay relative to control; format: functional; settings: RIF-1, light or radiation study

SMILES: NCC(=O)CCC(=O)O [AMINOLEVULINIC ACID]
inhibition at 2 µM (A-431 [1]): 43%
inhibition (A-431 [2]): Active
inhibition (A-431 [3]): Active
inhibition at 2 µM (A-431 [4]): 31%

SMILES: COC(=O)CCC(=O)CN [METHYL AMINOLEVULINATE]
Activity (A-431 [5]): 11%
Activity (Mus musculus [6]): Non-toxic
Activity (Mus musculus [7]): Non-toxic
Activity (A-431 [8]): 22%
Activity (A-431 [9]): 90%

Activity [10]: 60%
Activity [11]: 17%
SMILES: C=CC1=C(C)c2cc3[nH]c(cc4nc(cc5[nH]c(cc1n2)c(C)c5CCC(=O)O)C(CCC(=O)O)=C4C)c(C)c3C=C [PROTOPORPHYRIN]

Activity [10]: Active
Activity [11]: Active
SMILES: O=C([O-])c1c(Cl)c(Cl)c(Cl)c(Cl)c1-c1c2cc(I)c(=O)c(I)c-2oc2c(I)c([O-])c(I)cc12.[Na+].[Na+] [ROSE BENGAL SODIUM]
inhibition at 0.5 µM (HeLa [12]): 50%
inhibition at 0.5 µM [13]: 18%
inhibition (RIF-1 [14]): Active
Activity (Mus musculus [15]): Non-toxic
Activity [16]: 120%
Activity [17]: 400%
inhibition at 0.5 µM [18]: 50%
inhibition (RIF-1 [19]): inactive
Activity (Mus musculus [20]): Non-toxic
inhibition at 0.5 µM [21]: 25%
inhibition at 0.5 µM [22]: 50%
inhibition at 0.5 µM (HeLa [23]): 50%
Activity [24]: 400%
inhibition at 0.5 µM (HeLa [25]): 50%
inhibition at 0.5 µM [26]: 7%
inhibition at 0.5 µM (HeLa [27]): 50%
inhibition at 0.5 µM [28]: 50%
inhibition at 0.5 µM [29]: 40%
inhibition at 0.5 µM [30]: 50%
